According to ChEMBL document CHEMBL4152354, “A reusable magnetic nickel nanoparticle based catalyst for the aqueous synthesis of diverse heterocycles and their evaluation as potential anti-bacterial agent” (2018):
Converted amounts (≈) assume the structure as drawn.

Assays:
Format in all cases: functional
[1] = test system: Streptococcus pyogenes; test: Antibacterial activity against Streptococcus pyogenes MTCC 1925 assessed as zone of inhibition at 100 uL after 24 hrs by agar well-diffusion method
Procedure, shortened: (§1)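 Mueller-Hinton agar plates swabbed with a bacterial suspension adjusted to 1.5×10^8 CFU/ml. Each 5 mm well received 100 µl of compound, and plates were incubated at 37°C for 24 h. Chloramphenicol (30 mcg) was the positive control and DMSO the negative control. Inhibition zones around wells were measured manually, in triplicate.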

[2] = test system: Salmonella enterica; test: Antibacterial activity against Salmonella enterica MTCC 735 assessed as zone of inhibition at 100 uL after 24 hrs by agar well-diffusion method
[3] = test system: Escherichia coli; test: Antibacterial activity against Escherichia coli MTCC 730 assessed as zone of inhibition at 100 uL after 24 hrs by agar well-diffusion method; procedure, shortened: as §1
[4] = test system: Bacillus cereus; test: Antibacterial activity against Bacillus cereus MTCC 430 assessed as zone of inhibition at 100 uL after 24 hrs by agar well-diffusion method; procedure, shortened: as §1
[5] = test system: Klebsiella pneumoniae; test: Antibacterial activity against Klebsiella pneumoniae MTCC 109 assessed as zone of inhibition at 100 uL after 24 hrs by agar well-diffusion method; procedure, shortened: as §1
[6] = test system: Bacillus cereus; test: Antibacterial activity against Bacillus cereus MTCC 430 after 18 hrs by TTC staining based broth microdilution method; settings: MTCC 430, 18 h
Procedure, shortened: (§2)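 Broth microdilution in Mueller-Hinton broth. 50 µl of inoculum from a 0.5 McFarland suspension was added to 50 µl of compound, giving final concentrations of 0.024–400 mg/ml in DMSO. Sealed plates were incubated at 37°C for 18 h, then 50 µl of 0.5% TTC was added for 1 h in the dark. MIC was the lowest concentration with no visible growth (well stays clear). Triplicate; mean ± SD.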

[7] = test system: Klebsiella pneumoniae; test: Antibacterial activity against Klebsiella pneumoniae MTCC 109 after 18 hrs by TTC staining based broth microdilution method; settings: MTCC 109, 18 h; procedure, shortened: as §2

Structure (SMILES)	inhibition zone (IZ) [1]	inhibition zone (IZ) [2]	inhibition zone (IZ) [3]	inhibition zone (IZ) [4]	inhibition zone (IZ) [5]	MIC [6]	MIC [7]
COc1cc(C(c2c(C)[nH][nH]c2=O)C2C(=O)NC(=O)NC2=O)ccc1O (configuration not stated)	16 mm	10 mm	17 mm	20 mm	16 mm	390 µg/mL (≈ 1080 µM)	780 µg/mL (≈ 2160 µM)
CC1(C)CC(=O)C(C(C2=C(O)CC(C)(C)CC2=O)c2cccc(F)c2)=C(O)C1	0 mm	0 mm	0 mm	0 mm	0 mm		
Cc1[nH][nH]c(=O)c1C(c1ccc(Cl)cc1)C1C(=O)NC(=O)NC1=O (configuration not stated)	16 mm	11 mm	17 mm	17 mm	21 mm	1560 µg/mL (≈ 4470 µM)	390 µg/mL (≈ 1120 µM)
COc1cc(C(c2c(C)[nH][nH]c2=O)C2C(=O)NC(=O)NC2=O)cc(OC)c1OC (configuration not stated)	17 mm	11 mm	13 mm	13 mm	19 mm	1560 µg/mL (≈ 3860 µM)	390 µg/mL (≈ 964 µM)
CC1(C)CC(=O)C(C(C2=C(O)CC(C)(C)CC2=O)c2ccc(Br)cc2)=C(O)C1	10 mm	0 mm	11 mm	11 mm	11 mm		
CN(C)c1ccc(C(C2=C(O)CC(C)(C)CC2=O)C2=C(O)CC(C)(C)CC2=O)cc1	0 mm	0 mm	0 mm	0 mm	0 mm		
Cc1ccc(C(c2c(C)[nH][nH]c2=O)C2C(=O)NC(=O)NC2=O)cc1 (configuration not stated)	11 mm	10 mm	12 mm	12 mm	10 mm	6250 µg/mL (≈ 19000 µM)	3120 µg/mL (≈ 9500 µM)
Cc1[nH][nH]c(=O)c1C(c1cccc([N+](=O)[O-])c1)C1C(=O)NC(=O)NC1=O (configuration not stated)	14 mm	10 mm	11 mm	13 mm	15 mm	1560 µg/mL (≈ 4340 µM)	780 µg/mL (≈ 2170 µM)
COc1ccc(C(C2=C(O)CC(C)(C)CC2=O)C2=C(O)CC(C)(C)CC2=O)cc1OC	0 mm	0 mm	0 mm	0 mm	0 mm		
Cc1[nH][nH]c(=O)c1C(c1ccccc1[N+](=O)[O-])C1C(=O)NC(=O)NC1=O (configuration not stated)	12 mm	10 mm	11 mm	14 mm	13 mm	6250 µg/mL (≈ 17400 µM)	3120 µg/mL (≈ 8680 µM)
O=c1oc2ccccc2c(O)c1C(c1cccc(Br)c1)c1c(O)c2ccccc2oc1=O	21 mm	11 mm	19 mm	13 mm	20 mm	3120 µg/mL (≈ 6350 µM)	390 µg/mL (≈ 794 µM)
O=c1oc2ccccc2c(O)c1C(c1cccc(F)c1)c1c(O)c2ccccc2oc1=O	21 mm	12 mm	18 mm	15 mm	21 mm	780 µg/mL (≈ 1810 µM)	390 µg/mL (≈ 906 µM)
Cc1[nH][nH]c(=O)c1C(c1ccc(N(C)C)cc1)C1C(=O)NC(=O)NC1=O (configuration not stated)	10 mm	12 mm	10 mm	13 mm	10 mm	3120 µg/mL (≈ 8730 µM)	3120 µg/mL (≈ 8730 µM)
CC1(C)CC(=O)C(C(C2=C(O)CC(C)(C)CC2=O)c2ccc(Cl)cc2)=C(O)C1	0 mm	0 mm	0 mm	0 mm	0 mm		
Cc1[nH][nH]c(=O)c1C(c1ccc(Br)cc1)C1C(=O)NC(=O)NC1=O (configuration not stated)	17 mm	10 mm	15 mm	15 mm	15 mm	780 µg/mL (≈ 1980 µM)	780 µg/mL (≈ 1980 µM)
CCOc1ccc(C(C2=C(O)CC(C)(C)CC2=O)C2=C(O)CC(C)(C)CC2=O)cc1	0 mm	0 mm	0 mm	0 mm	0 mm		
Cc1ccc(C(c2c(O)c3ccccc3oc2=O)c2c(O)c3ccccc3oc2=O)cc1	25 mm	10 mm	19 mm	18 mm	20 mm	390 µg/mL (≈ 915 µM)	390 µg/mL (≈ 915 µM)
